Assay [1] has as its target S-adenosylmethionine synthetase (MAT 1 and MAT 2) (Rattus norvegicus, UniProt P13444+P18298). Briefly: Competitive inhibitory activity against methionine adenosyltransferase. It is filed as protein assay. In outline:
(§1)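 Rat kidney M-2 or Novikoff hepatoma M-T MAT, partially purified. Run at 37 °C, pH 8.2 (Tris, KCl, MgCl2, DTT) with 2 mM MgATP. [14C]Met at five or six levels spanning (0.5–4)×KM, with two inhibitor levels (1–3 mM) and no-inhibitor controls. 10 min, HClO4 stop, phosphocellulose disc counting. Ki from replots of double-reciprocal slopes vs inhibitor concentration.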

Assay [2] addresses S-adenosylmethionine synthase isoform type-2 (Rattus norvegicus, UniProt P18298). Description: Competitive inhibitory activity against Methionine adenosyltransferase II. In outline: as §1

Chain of S-adenosylmethionine synthase isoform type-2 (P18298 whole entry, canonical isoform): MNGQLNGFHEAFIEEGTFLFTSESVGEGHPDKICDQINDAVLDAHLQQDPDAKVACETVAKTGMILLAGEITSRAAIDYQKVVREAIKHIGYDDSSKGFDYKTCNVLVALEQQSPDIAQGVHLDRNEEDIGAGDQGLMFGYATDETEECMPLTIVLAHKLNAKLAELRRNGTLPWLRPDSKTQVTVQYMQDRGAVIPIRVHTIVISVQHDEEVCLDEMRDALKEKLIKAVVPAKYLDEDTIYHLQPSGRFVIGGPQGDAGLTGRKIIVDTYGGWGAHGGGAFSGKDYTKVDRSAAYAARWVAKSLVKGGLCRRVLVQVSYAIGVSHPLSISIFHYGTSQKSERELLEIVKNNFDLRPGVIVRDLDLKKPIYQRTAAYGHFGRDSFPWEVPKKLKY

Take `CSCC(C)C(N)C(=O)O` (centres undefined): the Ki in assay [1] and in assay [2] was 500 µM in each case.

With `CSC(C)C[C@@H](N)C(=O)O` (some centres undefined), the Ki in assay [1] stood at 3200 µM; in assay [2], 2400 µM.

(Values after ChEMBL document CHEMBL1123437, “Isozyme-specific enzyme inhibitors. 12. C- and N-methylmethionines as substrates and inhibitors of methionine adenosyltransferases of normal and hepatoma rat tissues” (J Med Chem, 1986).)
